Where a SMILES comes first, the peptide text is derived from it. Bridges are numbered along the chain shown (N, C = ends).
Key:
[1] = molecular target: Melanocortin receptor 4 (Mus musculus) (UniProt P56450)
[2] = molecular target: Melanocortin receptor 3 (Mus musculus) (UniProt P33033); assay: Partial agonist activity towards mouse Melanocortin-3 receptor; type: functional
Procedure, shortened: (§1)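 HEK-293 cells stably expressing mouse melanocortin receptors (G418-selected) were transiently transfected with a CRE/β-galactosidase reporter. 48 h after transfection, cells were stimulated for 6 h with peptide (10^-4 to 10^-12 M) or forskolin (10^-4 M) in DMEM with 0.1 mg/mL BSA and 0.1 mM IBMX. Lysates were incubated with ONPG at 37° and read at OD405. Signals were normalized to relative protein (OD595) and to forskolin response. EC50 came from nonlinear least-squares fits of duplicate experiments in quadruplet or more.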

[3] = molecular target: Melanocortin receptor 3 (Mus musculus) (UniProt P33033); assay: Agonist activity for mouse Melanocortin-3 receptor; type: functional
Procedure, shortened: as §1

[4] = molecular target: Melanocortin receptor 3 (Mus musculus) (UniProt P33033); assay: Relative percent of stimulatory activity for mouse Melanocortin-3 receptor at 100 uM
Procedure, shortened: as §1

[5] = molecular target: Melanocortin receptor 3 (Mus musculus) (UniProt P33033); assay: Antagonist activity for mouse Melanocortin-3 receptor; type: functional
[6] = molecular target: Melanocortin receptor 4 (Mus musculus) (UniProt P56450); assay: Partial agonist concentration for mouse Melanocortin-4 receptor; type: functional
[7] = molecular target: Melanocortin receptor 4 (Mus musculus) (UniProt P56450); assay: Partial agonist activity towards mouse Melanocortin-4 receptor; type: functional
Procedure, shortened: as §1

Melanocortin receptor 3 (Mus musculus), sequence (P33033 whole entry): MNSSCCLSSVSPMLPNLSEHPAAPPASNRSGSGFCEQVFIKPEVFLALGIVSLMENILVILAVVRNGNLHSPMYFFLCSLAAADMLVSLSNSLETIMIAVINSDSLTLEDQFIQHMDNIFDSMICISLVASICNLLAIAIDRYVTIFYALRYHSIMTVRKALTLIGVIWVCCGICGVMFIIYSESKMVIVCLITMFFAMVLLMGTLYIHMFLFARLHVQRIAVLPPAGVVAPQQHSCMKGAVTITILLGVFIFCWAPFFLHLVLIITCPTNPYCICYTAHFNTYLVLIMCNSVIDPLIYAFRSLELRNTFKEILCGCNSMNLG
Melanocortin receptor 4 (Mus musculus), sequence (P56450 whole entry): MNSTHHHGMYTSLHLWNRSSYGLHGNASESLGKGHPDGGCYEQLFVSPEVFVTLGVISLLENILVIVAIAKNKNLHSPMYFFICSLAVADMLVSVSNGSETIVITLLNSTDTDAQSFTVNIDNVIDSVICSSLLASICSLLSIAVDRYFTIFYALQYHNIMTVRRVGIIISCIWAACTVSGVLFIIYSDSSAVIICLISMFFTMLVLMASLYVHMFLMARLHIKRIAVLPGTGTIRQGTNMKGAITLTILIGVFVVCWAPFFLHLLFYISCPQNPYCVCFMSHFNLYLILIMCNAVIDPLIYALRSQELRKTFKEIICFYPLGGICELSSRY

Work on `C[C@@H]1NC(=O)[C@H](CC(N)=O)NC(=O)[C@H](Cc2ccccc2)NC(=O)[C@H](Cc2ccccc2)NC(=O)[C@H](CCCN=C(N)N)NC(=O)[C@@H](NC(=O)[C@@H](N)Cc2ccc(O)cc2)CSSC[C@@H](C(=O)N[C@@H](Cc2ccc(O)cc2)C(N)=O)NC(=O)[C@H](Cc2ccccc2)NC1=O` (H-YCRFFNAFCY-NH2; disulfide 2-9) yielded a pA2 [1] of 6.8.
Work on `C[C@@H]1NC(=O)[C@H](CC(N)=O)NC(=O)[C@H](Cc2c[nH]c3ccccc23)NC(=O)[C@H](CCCN=C(N)N)NC(=O)[C@@H](Cc2ccccc2)NC(=O)[C@@H]2CCCN2C(=O)[C@@H](NC(=O)[C@@H](N)Cc2ccc(O)cc2)CC(=O)N([C@@H](Cc2ccc(O)cc2)C(N)=O)[C@@](C)(C(=O)O)NC(=O)[C@H](Cc2ccccc2)NC1=O` yielded a pA2 [2] of 7.2.
For `C[C@@H]1NC(=O)[C@H](CC(N)=O)NC(=O)[C@H](Cc2c[nH]c3ccccc23)NC(=O)[C@H](CCCN=C(N)N)NC(=O)[C@@H](Cc2ccccc2)NC(=O)C2(CCc3ccccc3C2)NC(=O)[C@@H](NC(=O)[C@@H](N)Cc2ccc(O)cc2)CC(=O)N([C@@H](Cc2ccc(O)cc2)C(N)=O)[C@@](C)(C(=O)O)NC(=O)[C@H](Cc2ccccc2)NC1=O` (mixture of isomers), the pA2 [3] was 6.4 and the SA [4] was 40%.
Work on `C[C@@H]1NC(=O)[C@H](CC(N)=O)NC(=O)[C@H](Cc2c[nH]c3ccccc23)NC(=O)[C@H](CCCN=C(N)N)NC(=O)[C@@H](Cc2ccc3ccccc3c2)NC(=O)[C@H](Cc2c[nH]cn2)NC(=O)[C@@H](NC(=O)[C@@H](N)Cc2ccc(O)cc2)CC(=O)N([C@@H](Cc2ccc(O)cc2)C(N)=O)[C@@](C)(C(=O)O)NC(=O)[C@H](Cc2ccccc2)NC1=O` yielded a pA2 [5] of 8.2 and a pA2 [6] of 9.1.
For `C[C@@H]1NC(=O)[C@H](CC(N)=O)NC(=O)[C@H](Cc2c[nH]c3ccccc23)NC(=O)[C@H](CCCN=C(N)N)NC(=O)[C@@H](Cc2ccc(I)cc2)NC(=O)[C@H](Cc2c[nH]cn2)NC(=O)[C@@H](NC(=O)[C@@H](N)Cc2ccc(O)cc2)CC(=O)N([C@@H](Cc2ccc(O)cc2)C(N)=O)[C@@](C)(C(=O)O)NC(=O)C(Cc2ccccc2)NC1=O` (stereo in doubt), the pA2 [5] was 8.8 and the pA2 [7] was 9.4.
